Test system: MS2 coat protein
Assay: apparent Kd, MS2 coat protein; higher = weaker binding; RNA-MaP array; FMN 200 µM where present
Summary of the method: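 Stalled E. coli RNA polymerase transcribed the designs on Illumina sequencing-chip clusters. SNAP-549-labelled MS2 coat protein was titrated from 0.7 or 1.5 nM, doubling to 3 µM, without and then with constant ligand, in 100 mM Tris-HCl pH 7.5, 80 mM KCl, 4 mM MgCl2, BSA, DTT, yeast tRNA and Tween-20. Per-cluster binding curves were fitted to green signal normalised to red-channel RNA signal and control-cluster median Fmax. The apparent Kd is the median of the filtered fits.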

[1] = designed as: ON switch for flavin mononucleotide, no ligand
[2] = ligand present: flavin mononucleotide, designed as: ON switch for flavin mononucleotide
[3] = designed as: OFF switch for flavin mononucleotide, no ligand
[4] = ligand present: flavin mononucleotide, designed as: OFF switch for flavin mononucleotide

## UGUUACUAGGGAGGAUAUGGGAAGAUACAUGAGGAUCACCCAUGUUUAAGAAUGCCGAGAGGCAACUAGAAGGCCCUAGUACCU
[1]
  apparent Kd: 354 nM
[2]
  apparent Kd: 23.1 nM

## UGUUAGUAGACAGGAUAUUGAAUGUUAAGUAUUAACAUGAGGAUCACCCAUGUAUUAGAUUGGUACAAGAAGGGUCAAGUUUGU
[1]
  apparent Kd: 380 nM
[2]
  apparent Kd: 653 nM

## UGUUGGAGCAGAGGAUAUUACAUGAGGAUCACCCAUGUAUGAACCAAUAGCUGGAAACAGCAAUGUAAGAAGGCUGCUCCGACA
[3]
  apparent Kd: 12.1 nM
[4]
  apparent Kd: 161 nM

## UGUUGUAUUACAGGAUAUCUAGUAUUUUUAUGUAGAGAAGGGUAUUCACAUGAGGAUCACCCAUGUAUAUACGAGGAAGUUGUG
[1]
  apparent Kd: 39.7 nM
[2]
  apparent Kd: 43.2 nM

## UGUUGUAUUACAGGAUAUCUAUAAUUUUUAUUUAGAGAAGGGUAUUCACAUGAGGAUCACCCAUGUAUAUACGAGGAAGUUGUG
[1]
  apparent Kd: 43.5 nM
[2]
  apparent Kd: 45.8 nM

## UGUUGUAUUACAGGAUAUCUAUUAUUUUGAUUUAGAGAAGGGUAUUCACAUGAGGAUCACCCAUGUAUAUACGAGGAAGUUGUG
[1]
  apparent Kd: 47.7 nM
[2]
  apparent Kd: 47.9 nM

## UGUUGUAUUACAGGAUAUCUAUUAUUUUUACUUAGAGAAGGGUAUUCACAUGAGGAUCACCCAUGUAUAUACGAGGAAGUUGUG
[1]
  apparent Kd: 54.2 nM
[2]
  apparent Kd: 56 nM

## UGUUGUAUUACAGGAUAUCUAUUAUUUUUGUUUAGAGAAGGGUAUUCACAUGAGGAUCACCCAUGUAUAUACGAGGAAGUUGUG
[1]
  apparent Kd: 53.5 nM
[2]
  apparent Kd: 61.8 nM

## UGUUGUUCAGGAUAUGGUGUGUUAUACAUGAGGAUCACCCAUGUGGGUCCUGAUUUGGCGUCAGAAGGGAAUGUUG
[3]
  apparent Kd: 486 nM
[4]
  apparent Kd: 406 nM

## UGUUGUUUAGGAUAUACAUGAGGAUCACCCAUGUGACAAAAAUAUUUUACAAAACCAUGUAGAAGGAAAUGGCA
[3]
  apparent Kd: 22.3 nM
[4]
  apparent Kd: 48.2 nM

## UGUUUUGAAGUAGGAUAUCAACACACAUGAGGAUCACCCAUGUUAGAUGUGGAUGUUGUAUGUUAUGAGAAGGACUUCGAUUCG
[3]
  apparent Kd: 25.6 nM
[4]
  apparent Kd: 95.4 nM

## UGUUUUGUACAUGAGGAUCACCCAUGUUAAUAUGUGGUAGUCAGAAGGCAUUGUUUGAGAUAUUAUGAGGAUAUGAUUAGUCUG
[2]
  apparent Kd: 43.9 nM

## UUAAACGCAGGAUAUACAUUUUUUUUAUUAUCCUCAUAAAUACAUGAGGAUCACCCAUGUAGAAGGGCGAAAUU
[3]
  apparent Kd: 239 nM
[4]
  apparent Kd: 210 nM

## UUAAAUCAUGUAGGAUAUGCAUGGCGAAGCUACGCAGAAGGACAUGAGGAUCACCCAUGUGCUAGCUACCGAGUACGGUGGCAA
[3]
  apparent Kd: 64.9 nM
[4]
  apparent Kd: 251 nM

## UUAAAUCAUGUAGGAUAUGCAUGGCGAAGCUACGCAGAAGGACAUGAGGAUCACCCAUGUUAUAGCGUCCGAUAAAGGAUGCAA
[3]
  apparent Kd: 85.1 nM
[4]
  apparent Kd: 225 nM

## UUAAAUCAUGUAGGAUAUGCAUGGCGAAGCUACGCAGAAGGACAUGAGGAUCACCCAUGUUAUAGCGUCUGAGUACAGAUGCAA
[3]
  apparent Kd: 79.6 nM
[4]
  apparent Kd: 268 nM

## UUAAAUCAUGUAGGAUAUGCAUGGCGAAGCUACGCAGAAGGACAUGAGGAUCACCCAUGUUAUAGCUAGGCAGUUCCCUGGCAA
[3]
  apparent Kd: 70.2 nM
[4]
  apparent Kd: 214 nM

## UUAAAUCAUGUAGGAUAUGCAUGGCGAAGCUACGCAGAAGGACAUGAGGAUCACCCAUGUUCUGGCUACCGGAUACGGUGGCAA
[3]
  apparent Kd: 20.6 nM
[4]
  apparent Kd: 83.6 nM

## UUAAAUCGAAACAUGAGGAUCACCCAUGUGUUGUAAUUAAUAUAGGAUAUGUGUAUACUUUUAUGACAGAAGGAUGAUAAUACU
[1]
  apparent Kd: 21.5 nM
[2]
  apparent Kd: 14.4 nM

## UUAAUCUAUACAGGAUAUCCAUACGCUGCAUACGGAGAAGGGUAACAAUCAUGAGGACAUGAGGAUCACCCAUGUUCUGAGCAU
[1]
  apparent Kd: 11.7 nM
[2]
  apparent Kd: 10.7 nM

## UUAAUUAACAAGAAGGCUAACAUGAGGAUCACCCAUGUUGUACAUGGAUAUAGAGGAUAUUGCUAAUAAUUAUUUAUCUUAAUU
[3]
  apparent Kd: 25.3 nM
[4]
  apparent Kd: 19.4 nM

## UUAAUUAAUUAAGCGCAAGAUCACAUGAGGAUCACCCAUGUAUAGGAUAUCAGCUCGAUUAGAGCUGAGAAGGAUACAUAGCGC
[3]
  apparent Kd: 203 nM
[4]
  apparent Kd: 568 nM

## UUAAUUCGAAACAUGAGGAUCACCCAUGUGUUGUGGUUAAUAUAGGAUAUGUGUAUACUUUUAUGACAGAAGGAUGAUGGUACU
[1]
  apparent Kd: 14.2 nM
[2]
  apparent Kd: 11.8 nM

## UUAAUUCUGAUUCUUGAAAUACAUGAGGAUCACCCAUGUUCACAGGAUAUUGAUUAUGUUAGUAACAAGAAGGGUGUAACAUAU
[3]
  apparent Kd: 30.6 nM
[4]
  apparent Kd: 85.6 nM

## UUAAUUUUACAAGGAUAUCUAUUGUUAUUUCGACUUACAUGAGGAUCACCCAUGUUAAUAUAUUUAGAGAAGGUGUAUUUUCAG
[1]
  apparent Kd: 99.4 nM
[2]
  apparent Kd: 52.4 nM

## UUACAGCAAGGAUAUACGGGCUGUGCUUUUCAUUUCUUACAACAUGAGGAUCACCCAUGUAGAAGGUGCAACAU
[3]
  apparent Kd: 32.6 nM
[4]
  apparent Kd: 73.7 nM

## UUACCUUAUGAGAAGGCGAUCAUGAAACAUGAUCGAGGAUAUCAUGUAAACAUGAGGAUCACCCAUGUAUGGGUAUUAUGGUAU
[1]
  apparent Kd: 96 nM
[2]
  apparent Kd: 23.9 nM

## UUACGUCCCGUUUACAUGAGGAUCACCCAUGUCGAAAGAGCGGAGGAUAUGCUACCUAGUUGGUAGCAGAAGGUUGCAACGUCG
[1]
  apparent Kd: 17.7 nM
[2]
  apparent Kd: 28.3 nM

## UUACUCAUGUAAGGAUAUGCAGCCGUUUCGGCUGCAGAAGGUACUAUAAUACAUGAGGAUCACCCAUGUCUUUUUAAUUUGUAC
[1]
  apparent Kd: 35.7 nM
[2]
  apparent Kd: 23.1 nM

## UUAGAACAUGAGGAUCACCCAUGUGAGGAUAUGCAAUACUAAUAUUAAGAUAAUUAUAGCAGAAGGCACGUAGU
[3]
  apparent Kd: 34.3 nM
[4]
  apparent Kd: 47.7 nM

## UUAGGCUUCUAGAAGGCAGUCCAGCUGGAGGACUGAGGAUAUAGGCACCUAACAUGAGGAUCACCCAUGUUAGUGAUUCCUCAA
[3]
  apparent Kd: 38.7 nM
[4]
  apparent Kd: 73 nM

## UUAUGAGAGCAGGAUAUCUUAUUUUUUUUUUAUGGAGAAGGGCUCACAUGAGGAUCACCCAUGUGGUCCUAGAU
[3]
  apparent Kd: 27.9 nM
[4]
  apparent Kd: 54.4 nM

## UUAUGGCUAGGAUAUGCACGUGCAUGUUCAAGUCAAAGAAGACAUGAGGAUCACCCAUGUAGAAGGAGCGAUAA
[3]
  apparent Kd: 28.8 nM
[4]
  apparent Kd: 21.2 nM

## UUAUUAUGUGUAGGAUAUGCAUAUUAUUAUUAUGCAGAAGGACAUGAGGAUCACCCAUGUAUAUUGUUAUUAUAUAUUAUAUAU
[3]
  apparent Kd: 11.5 nM
[4]
  apparent Kd: 16.7 nM

## UUAUUUAGGUAGGAUAUCGAUACCAAUCCCUAUCGAGAAGGGUCUACAUGAGGAUCACCCAUGUUAGCAUGUUU
[3]
  apparent Kd: 20.1 nM
[4]
  apparent Kd: 21.1 nM

## UUAUUUUGUCAAGGAUAUGUAUUAUUGAUUUGAAAACAUGAGGAUCACCCAUGUAUAUGGUGGGAACAGAAGGUGAAUGGUGAA
[3]
  apparent Kd: 194 nM
[4]
  apparent Kd: 215 nM

## UUAUUUUUAUGAUUGAGGAUAGGGCAGGAUAUACAUGAGGAUCACCCAUGUAAAGCAAUAAGGAGGUAGAAGGGCCAACCUCAU
[3]
  apparent Kd: 24.3 nM
[4]
  apparent Kd: 20.1 nM

## UUCAAGUUGCGAGGAUAUCGUGUUAACAUGAGGAUCACCCAUGUAAAGGUAUAUUAAAUUAUCUUCGAGAAGGCGCUUAAUGUA
[1]
  apparent Kd: 22.6 nM
[2]
  apparent Kd: 20.3 nM

## UUCAAUCACAUAGGAUAUAGAAUAUUAUUUUUUUACAUGAGGAUCACCCAUGUUUUAUUGGGUUUCUAGAAGGAUGAGUUAUUA
[1]
  apparent Kd: 451 nM
[2]
  apparent Kd: 289 nM

## UUCACGUAUAUAGGAUAUGCGGGCAAAUAACGCGCAGAAGGAUAUACAUGAGGAUCACCCAUGUAUUGAGACCUCAUACGCCGC
[3]
  apparent Kd: 7.47 nM
[4]
  apparent Kd: 9.38 nM

## UUCACUCGAGUCAGGAUAUUAGUCCGCGAUAGUGUUAAGAAGGGACAUGAGGAUCACCCAUGUCACACAUGGAG
[3]
  apparent Kd: 28.2 nM
[4]
  apparent Kd: 23.2 nM

## UUCAGCUCGUCAGGAUAUACGUCACUGCUUCGGCAGUGUGGUAAGAUCACAUGAGGAUCACCCAUGUAGAAGGGACGAGCUGAU
[3]
  apparent Kd: 11.9 nM
[4]
  apparent Kd: 274 nM

## UUCAGCUCGUGAGGAUAUACAUGUGCUGGAAACAGCACUAAUAGAAUCACAUGAGGAUCACCCAUGUAGAAGGCACGAGCUGAG
[3]
  apparent Kd: 17.2 nM
[4]
  apparent Kd: 40.1 nM

## UUCAGCUCGUGAGGAUAUACAUGUGCUGGAAACAGCAUUAUAUUUUUCACAUGAGGAUCACCCAUGUAGAAGGCACGAGCUGAG
[3]
  apparent Kd: 15.7 nM
[4]
  apparent Kd: 27.3 nM

## UUCAGCUUGACAGGAUAUACAUGACUGCGAAAGCAGUCUAUCUUAAUAACAUGAGGAUCACCCAUGUAGAAGGGUCGAGCUGAA
[3]
  apparent Kd: 16.2 nM
[4]
  apparent Kd: 26.5 nM

## UUCAGCUUGACAGGAUAUACAUGUCAGCGAAAGCUGACUAUCUUAAUAACAUGAGGAUCACCCAUGUAGAAGGGUCGAGCUGAA
[3]
  apparent Kd: 16.4 nM
[4]
  apparent Kd: 25.6 nM

## UUCAUCAAUGAAGGAUAUCUAUGUCCAACAUGAGGAUCACCCAUGUUGAGGAUCACCUAUGUGUAGGAGAAGGUCAAUAUAACU
[1]
  apparent Kd: 8.56 nM
[2]
  apparent Kd: 8.54 nM

## UUCAUGUGAGGAUAUAGUACUCUUUCUAUUAUUUUUGAGUAUUAGAAGGCACAUGAGGAUCACCCAUGUAGUAC
[3]
  apparent Kd: 89.7 nM
[4]
  apparent Kd: 18.8 nM

## UUCAUGUGAGGAUAUCAGUAGUAAAAAAAUAAAAUUACUACUGAGAAGGCACAUGAGGAUCACCCAUGUGUCUC
[3]
  apparent Kd: 22.1 nM
[4]
  apparent Kd: 26.6 nM

## UUCCGGCAUGUAGGAUAUGGAUCCGAUUAGGAUUUAGAAGGACAUGAGGAUCACCCAUGUGCAUUUAAUUAGUCAUUACCGUUU
[3]
  apparent Kd: 41.6 nM
[4]
  apparent Kd: 86.5 nM

## UUCCUCAUAACAUGAGGAUCACCCAUGUAUUAUUUGAUAACUGAGGAUAUACUUUUAAUGUUUAUGUAGAAGGCAGAUACAGUU
[3]
  apparent Kd: 89.4 nM
[4]
  apparent Kd: 138 nM

## UUCGUGCAGCGUUGCUGUACGCGUACAUGAGGAUCACCCAUGUAGGAUAUGGUACGCUUUGCGUGCUAGAAGGAUAUGGAGAGG
[3]
  apparent Kd: 15.2 nM
[4]
  apparent Kd: 18.9 nM

## UUCGUGCAGCUUUGCUGUACGCGUACAUGAGGAUCACCCAUGUAGGAUAUGGUAGGCUUUGCUUACUAGAAGGAUAGUGUGAUU
[3]
  apparent Kd: 118 nM
[4]
  apparent Kd: 81.8 nM

## UUCGUGCAGCUUUGCUGUAUGCGUACAUGAGGAUCACCCAUGUAGGAUAUGGUAGGCUUUGCUUACUAGAAGGAUAGUGUGAUC
[3]
  apparent Kd: 97 nM
[4]
  apparent Kd: 40.3 nM

## UUGAAGAAUUAAGGAUAUUGAAUACAUAUGUUAAACAUGAGGAUCACCCAUGUGGGUUGCGGUAUCGAGAAGGUAAAUUACUAG
[1]
  apparent Kd: 83 nM
[2]
  apparent Kd: 78.7 nM
